Laboratory results as given in ChEMBL document CHEMBL1149125, “Synthesis and biological evaluation in human monocyte-derived macrophages of N-(N-acetyl-L-cysteinyl)-S-acetylcysteamine analogues with potent antioxidant and anti-HIV activities” (2004).

Test: Effective dose against human immuno deficiency virus-1/Ba-L in vitro in human monocyte-derived macrophages (MDM) cells
Format: functional
Conditions: for EC50: read-out: ED50 (the source's name)
Method in brief: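 Primary human monocytes (elutriated, ≥95% pure) differentiated 7 days into MDM in DMEM/10% heat-inactivated FCS; 1 million cells pretreated 1 h with a range of concentrations, then infected with HIV-1/BaL (10 000 TCID50, moi 0.01) for 24 h at 37 °C, washed, refed; medium and drug renewed twice weekly. Supernatant RT activity summed as cumulative RT; ED50/70/90 by Chou software; triplicate, two donors.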

SMILES	ED70 [µM]	ED90 [µM]	EC50 [µM]
CC(=O)N[C@@H](CS)C(=O)NCCSC(C)=O	80	195	45
CC(=O)N[C@@H](CS)C(=O)NCCSC(=O)C(C)(C)C	185	270	145
CC(=O)N[C@@H](CSC(=O)c1ccccc1)C(=O)NCCSC(=O)C(C)C	205	285	165
CC(=O)N[C@@H](CSC(C)=O)C(=O)NCCSC(=O)C(C)C	55	80	45
CC(=O)N[C@@H](CS)C(=O)NCCSC(=O)C(C)C	175	380	110
CC(=O)N[C@@H](CS)C(=O)NCCS	75	200	40
